From PubChem BioAssay
Only some compounds are listed: those with a hit (about 4.6% of all), similar ones and a draw of the others.
CHO parental Ca = ATP-evoked calcium signal inhibitors, parental CHO, primary screen, counter-screen for OX1R antagonist project, cell-based, fluorescence, Fluo-8 calcium dye; inhibition, % at 5.6 µM; parental CHO-K1, ATP-induced calcium, Fluo-8 fluorescence; AID 463079, 2010; 330,000 tested, 0.63% active;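 active means inhibition above that plate's mean sample inhibition plus 3 SD, cut at about 26% in these data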;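 further: 0% = ATP-challenged DMSO wells and 100% = DMSO wells without ATP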
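Assay system – parental CHO cells · Reagent – ATP stimulus · Detection – intracellular calcium via Fluo-8 no-wash fluorescent dye · Evaluation – percent inhibition of ATP-evoked calcium rise, normalized to controls · Controls – ATP wells versus no-ATP DMSO wells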
OX1R antag-1 = antagonists of human orexin 1 receptor (OX1R) | Orexin/Hypocretin receptor type 1 (Homo sapiens), O43613 | OX1R-expressing cells, FRET antagonist read-out | 330,000 tested, 1.8% active | inhibition, % at 6.6 µM; in the data active means inhibition mostly above about 38%, no sharp cut-off; inactive means mostly below about 40%;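 further: 0% = agonist challenge alone and 100% = reference antagonist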
Target sequence (O43613 whole entry, looked up): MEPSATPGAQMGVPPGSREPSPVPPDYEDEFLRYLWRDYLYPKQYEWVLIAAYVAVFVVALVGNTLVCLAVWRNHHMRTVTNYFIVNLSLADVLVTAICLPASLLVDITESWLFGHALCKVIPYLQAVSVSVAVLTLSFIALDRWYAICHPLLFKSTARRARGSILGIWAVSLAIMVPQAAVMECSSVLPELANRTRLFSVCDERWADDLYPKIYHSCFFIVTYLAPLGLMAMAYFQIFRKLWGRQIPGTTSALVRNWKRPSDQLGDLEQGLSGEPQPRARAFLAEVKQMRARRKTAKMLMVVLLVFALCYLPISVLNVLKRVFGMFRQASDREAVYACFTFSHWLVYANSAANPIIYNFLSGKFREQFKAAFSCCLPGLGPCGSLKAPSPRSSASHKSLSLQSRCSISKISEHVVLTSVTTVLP
TAAR1 antagonist = human TAAR1 antagonists, primary screen, Fluo-8 calcium fluorescence, CHO RD-HGA16 cells | Trace amine-associated receptor 1 (Homo sapiens), Q96RJ0 | antagonist | inhibition, % at 3 µM | 360,000 tested, 1.5% active;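 active means inhibition above a per-plate cutoff, the mean inhibition of test compounds on that plate plus 3 SD, cut at about 49% in these data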;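 further: 0% = DMSO plus EC80 beta-PEA response and 100% = DMSO alone without agonist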
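Test system: hTAAR1-expressing CHO RD-HGA16 cells, Gα16-coupled; Probe or stimulus: EC80 β-phenethylamine stimulus; Compound dosing: single nominal final test compound concentration of 3 µM; Timing: 140 s kinetic read after compound, 140 s after agonist; Signal: Fluo-8 calcium-sensitive fluorescence; Measure: % inhibition of agonist calcium response; Controls: DMSO and EC80 PEA controls.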
TAAR1 ag = human TAAR1 agonists, primary screen, Fluo-8 calcium fluorescence, CHO RD-HGA16 cells | Trace amine-associated receptor 1 (Homo sapiens), Q96RJ0 | vehicle wells 0%, saturating PEA agonist 100% | activation, % at 3 µM | 360,000 tested, 0.99% active;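 active means activation above the mean activation of all test compounds in the run plus 3 SD, cut at about 38% in these data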
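System: CHO RD-HGA16 cells carrying human TAAR1 plus Gα16; Incubation: 17-24 h seeding, 75 min 37 °C dye, 30 min RT; Measured by: Fluo-8 fluorescence, 5 s baseline then 140 s kinetic read; Control set: DMSO and PEA EC100; Replication: single well for each compound.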
GPR7 antagonist = GPR7 receptor antagonists, primary screen, cell-based, fluorescence, single concentration. GPR7-expressing cells, fluorescence antagonist assay. inhibition, % at 4.4 µM. 290,000 tested, 1.1% active; in the data active means inhibition above about 16%, passing the limit was not always enough;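 further: cells stimulated with the agonist NPW; 0% = agonist with vehicle and 100% = vehicle without agonist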
OX1R antag-2 = OX1R (HCRTR1) antagonists, primary screen, fluorescence, CHO/OX1R cells, Fluo-8 calcium, orexin A; Orexin/Hypocretin receptor type 1 (Homo sapiens), O43613; Fluo-8 calcium fluorescence; inhibition, % at 5 µM; 330,000 tested, 0.43% active; AID 434989, 2010;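 active means inhibition above its plate's threshold, mean inhibition of all tested compounds on the plate plus 3 SD, cut at about 37% in these data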;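 further: 0% = orexin A challenge wells and 100% = SB-334867-A antagonist wells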
* marks the source's active call; other numbers are inactive results; / = no result given.

SMILES	CHO parental Ca	OX1R antag-1	TAAR1 antagonist	TAAR1 ag	GPR7 antagonist	OX1R antag-2
Cc1cccc(NC(=O)c2ccc(N3C(=O)C4C5C=CC(C6CC56)C4C3=O)cc2)c1 (stereo not drawn)	46*	18	68*	12	14	33
O=C(Nc1ccc([N+](=O)[O-])cc1)c1ccccc1	3	15	4	4	0	7
NC(=O)c1cc(S(=O)(=O)Nc2cccc(Cl)c2)cs1	0	-2	-6	5	-2	0
O=C(COC(=O)c1cccnc1Nc1ccccc1F)NCCN1C(=O)CSC1=O	-14	55*	-6	3	4	15
CCOc1ccc(-c2nc(CSCC(=O)N3CCN(C(=O)c4ccco4)CC3)c(C)o2)cc1	-18	6	-13	0	-5	-30
Cc1ccc2cccc(OCC(=O)N3CC(C)CC(C)C3)c2n1 (stereo not drawn)	-10	16	5	10	17*	-24
Cc1c(O)ccc(C(=O)CN2CCN(c3ccc(F)cc3)CC2)c1O	1	10	8	34	-8	-15
NS(=O)(=O)c1ccc(CCNc2ccn3nc(-c4cccc(C(F)(F)F)c4)cc3n2)cc1	/	/	61*	22	/	/
Cc1onc(-c2c(F)cccc2Cl)c1C(=O)OCC(=O)NCc1ccccc1	-24	8	-22	2	/	-8
COc1ccccc1C#Cc1ccc2c(=O)c3ccccc3n(C)c2c1	-20	29	19	10	-3	-38
CCN(CCNC(=O)C1CCN(Cc2nc(-c3ccc(Cl)cc3)oc2C)CC1)c1ccccc1	1	1	6	13	53*	0
NC(=O)c1sc2nc3c(c(-c4cccs4)c2c1N)CCCC3	/	/	/	/	-12	/
COc1ccc(-n2nnnc2SCc2nc3ccccc3s2)cc1	4	25	15	2	1	-15
CCOC(=O)c1csc(NC(=O)c2cc(-c3ccccn3)nc3ccccc23)n1	-9	-2	12	8	/	-15
O=C(COC(=O)c1ccc(Br)o1)Nc1ccc(Br)cc1	3	-3	9	40*	/	-2
O=C(Nc1ccc(Br)cn1)C1CCCN1S(=O)(=O)c1ccccc1 (stereo not drawn)	-24	49*	7	4	3	-2
O=C(O)c1ccc2c(c1)S(=O)(=O)c1ccccc1C2=O	/	/	/	/	1	/
Cn1nc(CC(=O)Nc2ccc3c(c2)OCCO3)c2ccccc2c1=O	48*	51	26	6	3	47*
Cc1ccc2nc(N(CCCN(C)C)C(=O)c3ccc4c(c3)CCCC4)sc2c1	0	-1	20	38*	9	-4
CCOc1c(Cl)cc(C(=O)Nc2ccccc2C(=O)O)cc1Cl	-3	63*	13	18	12	-6
O=C(NCc1ccccc1)C(c1ccccc1)N(Cc1cccs1)C(=O)c1cnccn1 (stereo not drawn)	-6	9	62*	18	0	-11
O=C(c1ccc2c(c1)C(=O)N(Cc1ccco1)C2=O)N1CCOCC1	-10	18	-7	10	-1	-11
O=C(Nc1ccc(Cl)c([N+](=O)[O-])c1)C(Sc1ccccc1)c1ccccc1 (stereo not drawn)	-6	27	57*	6	-5	23
CC(NC(=O)CSc1nnc2n1CCCCC2)c1ccccc1Cl (stereo not drawn)	-5	7	-5	1	/	-21
Cc1ccc(C)c(C(C)NC(=S)NCc2ccc(F)cc2)c1 (stereo not drawn)	67*	31	-3	18	22	41*
SMILES	CHO parental Ca	OX1R antag-1	TAAR1 antagonist	TAAR1 ag	GPR7 antagonist	OX1R antag-2
COc1cc(-c2cc(NC=O)c3ncc(-c4ccccc4)n3c2)cc(OC)c1OC	/	/	63*	13	/	/
O=C(COC(=O)c1ccccc1C(=O)OCC(=O)NCCc1c[nH]c2ccccc12)NCCc1c[nH]c2ccccc12	29	68*	76*	34	/	58*
CCN(c1ccccc1)S(=O)(=O)c1cccc(C(=O)Nc2ccc(C)cn2)c1	-23	28	-20	1	-23	-37
CCc1ccc(OC(C)C(=O)Nc2ccc(S(=O)(=O)Nc3nccs3)cc2)cc1 (stereo not drawn)	12	13	55*	45*	11	9
O=C(/C=C/c1cccc([N+](=O)[O-])c1)c1ccc([N+](=O)[O-])o1	5	59	68*	50*	/	9
COc1ccc(Br)cc1CN(C)CC(=O)Nc1c(Cl)cccc1Cl	-4	11	29	10	-3	-27
CCN(CC)S(=O)(=O)c1cccc(NC(=O)CSc2nc3ccccc3[nH]2)c1	31*	53*	19	9	-9	44*
O=C(Nc1cnn(Cc2ccc(F)cc2)c1)c1cnccn1	-15	0	-34	0	17*	-21
CN1CCN(CC(=O)Nc2cc(N3CCOCC3)ccc2[N+](=O)[O-])CC1	2	65*	0	1	-13	-4
CCN(CC)c1ccc(NC(=O)Nc2ccccc2)cc1	-7	8	50*	25	1	-9
CN(C)S(=O)(=O)c1cccc(NC(=O)c2ccc(N3CCOCC3)c([N+](=O)[O-])c2)c1	-12	20	23	14	7	-17
CC(=O)N1CCOc2ccc(S(=O)(=O)NCCc3cccc(C)c3)cc21	-15	10	8	47*	0	-19
CCN1CCc2c(C#N)c(N3CCOCC3)nc(NCc3ccccc3)c2C1	/	/	2	10	-12	/
C=CC[C@H](CC(=O)N(CCO)Cc1ccccc1)C(=O)NC[C@H](OC(=O)[C@@H](CC=C)Cc1ccc(F)cc1)c1ccccc1	5	16	90*	28	/	26
COc1ccc(OC2CCN(S(=O)(=O)c3ccc(OC)cc3)CC2)cc1	36*	0	2	5	34	27
Cc1nc2ccccc2nc1SCC(=O)c1ccccc1	52*	39	13	3	-5	17
Clc1ccc(CNc2ncnc3[nH]ncc23)cc1Cl	/	/	17	7	/	/
O=Cc1cnc(N2CCN(c3ccccc3)CC2)s1	-12	6	15	7	-8	-8
O=C(c1cccnc1)N1CCc2ccccc21	-9	5	12	5	4	-2
CC(C)(C)[C@@H]1COC(=O)[C@H](Cc2ccc(F)cc2)CC/C=C\C[C@H](CC(=O)N(CCO)Cc2ccccc2)C(=O)N1	-3	30	56*	36	/	11
COc1ccccc1N1CCN(CC(=O)Nc2ccccc2C(=O)NC(C)c2ccccc2)CC1 (stereo not drawn)	-35	9	59*	32	/	-18
